The source made the active and inactive calls. No cut-off for these calls is given here.
Legend:
[1] = target: T1, Neuronal acetylcholine receptor subunit alpha-7 (Rattus norvegicus, UniProt Q05941); test: Agonist activity at rat alpha7 nAChR expressed in rat GH4C1 cells assessed as calcium flux by FLIPR assay; format: functional, cell-based, GH4-C1
Summary of the method: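 GH4C1 cells stably expressing rat α7, 1 × 10^5 cells/well, cultured 24 h. Loaded 40 min at 37 °C with 4 µM Fluo-4-AM in HBSS-20 mM HEPES pH 7.4 with probenecid. FLIPR calcium flux read after first compound addition (1 min at 1 s, then every 30 s for 10 min). MAX–MIN signal normalized to positive control; EC50 by sigmoidal variable-slope fit.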

[2] = target: T1, Neuronal acetylcholine receptor subunit alpha-7; test: Displacement of [3H]epibatidine from rat alpha7 nAChR expressed in rat GH4C1 cells; format: cell-based, GH4-C1
Summary of the method: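 Membranes from GH4C1 cells expressing rat α7 were incubated with 5 nM [3H]-epibatidine in 50 mM HEPES pH 7.4 with KCl, NaCl and MgCl2, for 1 h at 23 °C. Nonspecific binding defined with 300 µM nicotine. Bound ligand separated by GF/B filtration with five washes in ice-cold buffer.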

[3] = Oral bioavailability in Wistar rat; format: ADME, organism-based; settings: in vivo
[4] = target: T2, 5-hydroxytryptamine receptor 3A (Homo sapiens) (UniProt P46098); test: Activity at human 5HT3 receptor expressed in human HEK293 cells assessed as calcium flux by FLIPR assay
T2 sequence (whole entry): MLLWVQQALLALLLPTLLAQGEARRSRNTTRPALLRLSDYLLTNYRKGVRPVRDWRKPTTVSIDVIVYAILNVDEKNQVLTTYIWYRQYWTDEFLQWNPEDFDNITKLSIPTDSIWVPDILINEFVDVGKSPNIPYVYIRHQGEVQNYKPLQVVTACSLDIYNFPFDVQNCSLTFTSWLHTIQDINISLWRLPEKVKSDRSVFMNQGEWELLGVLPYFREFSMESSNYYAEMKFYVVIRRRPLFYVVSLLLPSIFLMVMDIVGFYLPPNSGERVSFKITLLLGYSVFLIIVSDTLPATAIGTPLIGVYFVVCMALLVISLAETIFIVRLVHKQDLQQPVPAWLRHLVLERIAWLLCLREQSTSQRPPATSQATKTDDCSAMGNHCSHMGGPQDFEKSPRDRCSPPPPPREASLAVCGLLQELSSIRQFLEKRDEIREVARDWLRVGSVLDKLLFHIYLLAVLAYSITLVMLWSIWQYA

Rattus norvegicus [5] = test: Cognitive enhancing effect in Wistar rat assessed as minimized spontaneous decay of episodic memory at 3 mg/kg, ip after 24 hrs by novel-object recognition test
hERG (KCNH2) = hERG (KCNH2) (Homo sapiens, UniProt Q12809); test: Inhibition of human ERG expressed in CHO cells at 1 uM; format: cell-based; settings: CHO cells expressing human ERG
[6] = Cmax in Wistar rat at 10 mg/kg, ip; format: ADME, organism-based; set-up: dose 10 mg/kg, route intraperitoneal; settings: in vivo
Summary of the method: (§1)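 Male Wistar rats, 6–8 weeks, 200–250 g, given a single 10 mg/kg ip dose at time 0. Plasma and brain were sampled at 0, 0.5, 1 and 3 h. Plasma was protein-precipitated with acetonitrile containing internal standard. Brain was homogenized and extracted with methanol. Analysis by LC–MS/MS; detection limits 1 ng/mL plasma and 10 ng/g brain.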

Rattus norvegicus [7] = test: Inhibition of MK-801-induced immediate working memory deficit in Long Evans rat at 1 to 10 mg/kg, ip after 48 hrs by novel-object recognition test
[8] = Half life in Wistar rat at 10 mg/kg, ip; format: ADME, organism-based; set-up: dose 10 mg/kg, route intraperitoneal; settings: in vivo; summary of the method: as §1
[9] = target: Histamine H3 receptor (Homo sapiens) (UniProt Q9Y5N1); test: Binding affinity to histamine H3 receptor expressed in HEK293 cells at 10 uM; format: cell-based
[10] = target: Neuronal acetylcholine receptor; alpha4/beta2 (Homo sapiens) (UniProt P17787+P43681); test: Inhibition of alpha4beta2 nAChR at 10 uM; format: protein-complex assay
[11] = target: Acetylcholine receptor; alpha1/beta1/delta/gamma (Homo sapiens) (UniProt P02708+P07510+P11230+Q07001); test: Activity at alpha-1-beta-1-gamma-delta nAChR in human TE671 cells assessed as effect on membrane potential by FLIPR assay; format: cell-based; settings: TE-671
Summary of the method: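 TE671 rhabdomyosarcoma cells, as endogenous muscle nAChR, were plated at 5 × 10^4 cells/well 24 h before assay. Loaded with membrane-potential dye in HBSS for 60 min at rt, then read on FLIPR with 10 s baseline before compound addition. First-addition signal taken as SUM of fluorescence, normalized to 1 µM epibatidine. EC50 from sigmoidal variable-slope fit.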

Rattus norvegicus [12] = test: AUC (last) in Wistar rat at 10 mg/kg, ip; format: ADME, organism-based, Plasma; set-up: time 0 - last, dose 10 mg/kg, route intraperitoneal; settings: in vivo; summary of the method: as §1
[13] = Ratio of drug level from brain to plasma in Wistar rat at 10 mg/kg, ip; format: ADME, organism-based; set-up: dose 10 mg/kg, route intraperitoneal; summary of the method: as §1
[14] = target: Neuronal acetylcholine receptor subunit alpha-7 (Rattus norvegicus) (UniProt Q05941); test: (§2) Activity at rat alpha7 nAChR expressed in rat GH4C1 cells by patch clamp technique; format: cell-based; settings: GH4-C1
Summary of the method: (§3)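 GH4C1 cells stably expressing rat α7 were pretreated with 0.5 mM Na-butyrate for 2 days. Whole-cell clamp at −60 mV; pipette contained K-gluconate, EGTA, ATP. Agonist or acetylcholine applied by fast perfusion in HBSS + 10 mM HEPES as 500 ms pulses at 10 s intervals, sampled at 1 kHz. Peak amplitude and charge measured; EC50 from concentration–response curves.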

[15] = target: T1, Neuronal acetylcholine receptor subunit alpha-7; test: as §2; format: cell-based, GH4-C1; summary of the method: as §3
Rattus norvegicus [16] = test: Inhibition of scopolamine-induced immediate working memory deficit in Wistar rat at 1 to 10 mg/kg, ip after 48 hrs by novel-object recognition test; format: functional, organism-based

T1 sequence (Q05941 whole entry): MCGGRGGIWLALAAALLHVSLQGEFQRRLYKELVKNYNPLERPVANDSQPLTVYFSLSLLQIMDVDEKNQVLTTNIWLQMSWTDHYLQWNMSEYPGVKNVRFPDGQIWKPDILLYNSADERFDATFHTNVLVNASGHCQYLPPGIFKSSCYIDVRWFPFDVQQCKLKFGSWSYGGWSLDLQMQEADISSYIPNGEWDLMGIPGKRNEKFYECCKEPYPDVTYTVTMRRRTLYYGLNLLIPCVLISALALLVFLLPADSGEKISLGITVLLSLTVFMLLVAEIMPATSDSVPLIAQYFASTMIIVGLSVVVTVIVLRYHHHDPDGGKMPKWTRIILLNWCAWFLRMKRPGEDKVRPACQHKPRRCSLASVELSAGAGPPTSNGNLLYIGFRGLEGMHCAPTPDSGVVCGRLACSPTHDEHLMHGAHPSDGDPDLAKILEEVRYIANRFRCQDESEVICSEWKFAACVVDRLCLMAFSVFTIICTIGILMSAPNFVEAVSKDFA
Sequence of hERG (KCNH2) (Q12809 whole entry): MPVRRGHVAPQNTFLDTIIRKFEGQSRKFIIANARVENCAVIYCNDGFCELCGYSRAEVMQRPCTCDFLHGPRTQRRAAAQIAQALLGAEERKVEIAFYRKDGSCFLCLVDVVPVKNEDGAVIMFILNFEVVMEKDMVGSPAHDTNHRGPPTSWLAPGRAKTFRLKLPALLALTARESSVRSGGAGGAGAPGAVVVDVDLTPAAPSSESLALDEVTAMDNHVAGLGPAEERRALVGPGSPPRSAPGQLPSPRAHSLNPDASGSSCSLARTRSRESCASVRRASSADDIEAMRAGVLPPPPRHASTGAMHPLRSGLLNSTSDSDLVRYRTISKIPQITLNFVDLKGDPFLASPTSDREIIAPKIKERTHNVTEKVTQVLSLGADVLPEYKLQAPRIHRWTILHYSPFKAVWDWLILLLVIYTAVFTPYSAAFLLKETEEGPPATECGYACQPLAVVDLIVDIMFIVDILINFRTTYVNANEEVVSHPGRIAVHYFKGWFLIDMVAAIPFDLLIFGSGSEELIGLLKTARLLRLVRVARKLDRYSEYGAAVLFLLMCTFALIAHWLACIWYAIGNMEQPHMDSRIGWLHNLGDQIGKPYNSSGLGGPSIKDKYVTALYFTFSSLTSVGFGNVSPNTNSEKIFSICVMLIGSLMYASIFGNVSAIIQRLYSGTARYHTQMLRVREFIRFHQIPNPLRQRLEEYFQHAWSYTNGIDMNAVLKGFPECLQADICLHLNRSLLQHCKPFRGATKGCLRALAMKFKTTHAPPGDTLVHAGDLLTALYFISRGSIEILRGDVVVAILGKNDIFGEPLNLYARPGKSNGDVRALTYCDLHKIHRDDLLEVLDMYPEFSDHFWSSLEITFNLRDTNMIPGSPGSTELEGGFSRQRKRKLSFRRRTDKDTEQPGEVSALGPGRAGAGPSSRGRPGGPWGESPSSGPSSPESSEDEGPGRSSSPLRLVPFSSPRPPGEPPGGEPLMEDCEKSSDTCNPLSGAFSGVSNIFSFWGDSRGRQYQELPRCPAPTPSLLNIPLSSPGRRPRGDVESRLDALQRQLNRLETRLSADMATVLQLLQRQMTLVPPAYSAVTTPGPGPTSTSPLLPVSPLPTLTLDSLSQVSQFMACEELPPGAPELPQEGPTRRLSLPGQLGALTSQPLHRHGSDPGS
Sequence of Histamine H3 receptor (Homo sapiens) (Q9Y5N1 whole entry): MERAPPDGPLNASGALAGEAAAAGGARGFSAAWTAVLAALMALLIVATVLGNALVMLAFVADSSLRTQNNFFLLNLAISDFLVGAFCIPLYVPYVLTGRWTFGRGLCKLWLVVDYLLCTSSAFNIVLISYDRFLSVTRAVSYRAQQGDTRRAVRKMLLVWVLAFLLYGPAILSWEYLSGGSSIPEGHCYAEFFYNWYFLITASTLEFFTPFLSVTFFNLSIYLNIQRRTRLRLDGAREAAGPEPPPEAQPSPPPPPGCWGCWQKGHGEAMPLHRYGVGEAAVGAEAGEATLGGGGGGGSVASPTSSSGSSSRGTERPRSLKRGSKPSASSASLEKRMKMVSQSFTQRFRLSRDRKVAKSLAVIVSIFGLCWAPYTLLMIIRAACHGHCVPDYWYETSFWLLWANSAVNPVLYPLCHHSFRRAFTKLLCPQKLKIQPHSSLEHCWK
Sequence of Neuronal acetylcholine receptor subunit alpha-7 (Rattus norvegicus) (Q05941 whole entry, the tested form may be a part): as the sequence (Q05941 whole entry) above

Row | EC50 [1] [nM] | SMILES | other results
1 | 2470 | COc1ccccc1N1CCN(CCCCC(=O)Nc2ccc(-c3cccnc3)cc2)CC1 | 
2 | 2660 | CC(=O)N1CCCN(CCCCC(=O)Nc2ccc(-c3cccnc3)cc2)CC1 | 
3 | 240 | CC(C)Oc1ccccc1-c1ccc(NC(=O)CCCCN2CCCCC2)cc1 | 
4 | 10900 | O=C(CCCCN1CCCCC1)Nc1ccc2c(c1)OCO2 | 
5 | 3560 | CN1CCN(CCCCC(=O)Nc2ccc(-c3cccnc3)cc2)CC1 | 
6 | 2070 | O=C(CCCCN1CCCCC1)Nc1cccc(Br)c1 | 
7 | 1350 | O=C(CCCCN1CCCCC1)Nc1ccc(Br)cc1 | 
8 | 540 | O=C(CCCCN1CCCCCC1)Nc1ccc(-c2cccnc2)cc1 | 
9 | 530 | O=C(CCCCN1CCCCC1)Nc1ccc(-c2cccnc2)cc1 | 
10 | 160 | O=C(CCCCN1CCCCC1)Nc1ccc(-c2ccc(F)cc2F)cc1 | 
11 | 120 | CC(=O)Nc1cccc(-c2ccc(NC(=O)CCCCN3CCCCC3)cc2)c1 | 
12 | 990 | CC(=O)c1cccc(-c2ccc(NC(=O)CCCCN3CCCCC3)cc2)c1 | 
13 | 5070 | O=C(CCCCN1CCCCC1)Nc1ccc2ncccc2c1 | 
14 | 90 | NC(=O)c1cccc(-c2ccc(NC(=O)CCCCN3CCCCC3)cc2)c1 | 
15 | 2780 | CC(=O)N1CCN(CCCCC(=O)Nc2ccc(-c3cccnc3)cc2)CC1 | 

Second part, the compound before the results:

Row | SMILES | EC50 [1] [nM] | other results
16 | COc1ccc(N2CCN(CCCCNC(=O)c3ccc(-c4ccccc4OC)cc3)CC2)c(OC)c1 | 2910 | 
17 | COc1ccc(N2CCN(CCCCNC(=O)c3ccc(-c4ccccc4)cc3)CC2)c(OC)c1 | > 30000 | 
18 | Cc1cccc(NC(=O)CCCCN2CCCCC2)c1 | > 30000 | 
19 | COc1ccc(N2CCN(CCCCNC(=O)c3ccc([N+](=O)[O-])cc3)CC2)c(OC)c1 | > 30000 | 
20 | Cl.O=C(CCCCN1CCOCC1)Nc1ccc(-c2cccnc2)cc1 | 1650 | Ki [2]: 260 nM; bioavailability [3]: 57%; Selectivity ratio [4]: inactive; Activity (Rattus norvegicus [5]): Active; inhibition at 1 µM (hERG (KCNH2)): 6%; Cmax [6]: 244 ng/mL; inhibition (Rattus norvegicus [7]): Active; half-life [8]: 48 min; Activity [9]: Active; inhibition [10]: 45%; Activity [11]: inactive; AUC (Rattus norvegicus [12]): 347 ng·h/mL; Kp [13]: 2.5; Emax [14]: 88%; EC50 [15]: 12000 nM; inhibition (Rattus norvegicus [16]): Active
21 | COc1ccc(N2CCN(CCCCNC(=O)c3ccc(-c4ccccc4C)cc3)CC2)c(OC)c1 | 5770 | 
22 | COc1ccc(N2CCN(CCCCNC(=O)c3ccc(-c4ccccc4F)cc3)CC2)c(OC)c1 | 6030 | 
23 | CCN(CC)C(=O)C1CCCN(CCCCC(=O)Nc2ccc(-c3cccnc3)cc2)C1 (stereo not drawn) | > 30000 | 
24 | COc1ccc(N2CCN(CCCCNC(=O)c3ccc(Br)cc3)CC2)c(OC)c1 | > 30000 | 
25 | CN(CCCCC(=O)Nc1ccc(-c2cccnc2)cc1)CCc1ccccn1 | 3270 | 
26 | COc1ccc(N2CCN(CCCCNC(=O)c3ccc(-c4ccccc4Cl)cc3)CC2)c(OC)c1 | 3110 | 
27 | COc1ccc(N2CCN(CCCCNC(=O)c3ccc(-c4ccccn4)cc3)CC2)c(OC)c1 | 2840 | 
